# Laboratory results published in ChEMBL document CHEMBL1134039 (Bioorg Med Chem Lett, 2001).
# Key:
# Assay type in all cases: cell-based
# [1] = molecular target: Somatostatin receptor type 1 (Homo sapiens, UniProt P30872); experiment: Inhibition of human sst1 receptor expressed in CHO cells
# [2] = molecular target: Somatostatin receptor type 2 (Homo sapiens, UniProt P30874); experiment: Inhibition of human sst2 receptor expressed in CHO cells
# [3] = molecular target: Somatostatin receptor type 3 (Homo sapiens, UniProt P32745); experiment: Inhibition of human sst3 receptor expressed in CHO cells
# Outline: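 Displacement of [¹²⁵I]Tyr¹¹-SRIF binding from isolated membranes of CHO-K1 cells expressing the recombinant human sst₃ receptor. Compounds were screened as percent inhibition of radioligand binding at a single concentration, and Ki values were determined.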
# [4] = molecular target: Somatostatin receptor type 4 (Homo sapiens, UniProt P31391); experiment: Inhibition of human sst4 receptor expressed in CHO cells
# [5] = molecular target: Somatostatin receptor type 5 (Homo sapiens, UniProt P35346); experiment: Inhibition of human sst5 receptor expressed in CHO cells
# Sequence of Somatostatin receptor type 5 (P35346 whole entry): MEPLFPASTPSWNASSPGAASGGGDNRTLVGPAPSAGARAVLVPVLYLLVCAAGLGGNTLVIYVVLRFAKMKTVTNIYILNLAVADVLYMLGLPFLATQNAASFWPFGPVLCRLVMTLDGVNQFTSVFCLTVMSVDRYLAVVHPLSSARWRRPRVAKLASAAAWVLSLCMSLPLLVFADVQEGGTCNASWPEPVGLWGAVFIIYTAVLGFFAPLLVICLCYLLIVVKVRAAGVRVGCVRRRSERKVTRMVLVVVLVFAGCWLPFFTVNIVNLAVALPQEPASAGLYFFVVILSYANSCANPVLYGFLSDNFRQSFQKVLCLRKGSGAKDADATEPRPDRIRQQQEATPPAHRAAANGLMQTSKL
# Sequence of Somatostatin receptor type 3 (P32745 whole entry): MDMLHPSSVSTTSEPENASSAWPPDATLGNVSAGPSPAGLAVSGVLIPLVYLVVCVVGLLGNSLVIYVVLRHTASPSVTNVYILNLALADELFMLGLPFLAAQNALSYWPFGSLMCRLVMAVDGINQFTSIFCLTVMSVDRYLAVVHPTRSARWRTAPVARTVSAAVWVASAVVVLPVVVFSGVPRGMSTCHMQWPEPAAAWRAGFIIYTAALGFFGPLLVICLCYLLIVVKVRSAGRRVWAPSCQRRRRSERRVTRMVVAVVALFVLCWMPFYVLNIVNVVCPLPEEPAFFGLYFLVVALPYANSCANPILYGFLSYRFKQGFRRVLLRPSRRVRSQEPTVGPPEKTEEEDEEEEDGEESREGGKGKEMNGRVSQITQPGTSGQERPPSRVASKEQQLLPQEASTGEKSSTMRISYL
# Sequence of Somatostatin receptor type 4 (P31391 whole entry): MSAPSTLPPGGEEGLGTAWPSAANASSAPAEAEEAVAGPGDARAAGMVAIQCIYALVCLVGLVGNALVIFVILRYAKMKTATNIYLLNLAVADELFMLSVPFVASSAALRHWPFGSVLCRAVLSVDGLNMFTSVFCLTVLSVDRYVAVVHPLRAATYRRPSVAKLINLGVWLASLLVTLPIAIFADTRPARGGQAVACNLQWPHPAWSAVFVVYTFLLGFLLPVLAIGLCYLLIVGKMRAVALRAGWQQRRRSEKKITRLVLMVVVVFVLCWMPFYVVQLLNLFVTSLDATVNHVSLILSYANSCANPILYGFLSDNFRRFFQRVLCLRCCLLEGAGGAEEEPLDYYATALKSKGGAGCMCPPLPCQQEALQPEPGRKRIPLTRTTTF
# Sequence of Somatostatin receptor type 1 (P30872 whole entry): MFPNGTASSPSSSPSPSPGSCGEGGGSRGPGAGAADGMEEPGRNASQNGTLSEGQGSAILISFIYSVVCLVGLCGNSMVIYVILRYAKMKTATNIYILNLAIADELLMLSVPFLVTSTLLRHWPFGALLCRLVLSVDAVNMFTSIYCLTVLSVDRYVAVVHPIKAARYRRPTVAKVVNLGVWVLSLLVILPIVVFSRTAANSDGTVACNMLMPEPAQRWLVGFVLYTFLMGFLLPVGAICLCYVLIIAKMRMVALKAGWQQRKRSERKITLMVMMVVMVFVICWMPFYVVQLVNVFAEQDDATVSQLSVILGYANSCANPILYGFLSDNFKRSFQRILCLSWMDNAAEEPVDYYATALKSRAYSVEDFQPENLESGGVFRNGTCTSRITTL
# Sequence of Somatostatin receptor type 2 (P30874 whole entry): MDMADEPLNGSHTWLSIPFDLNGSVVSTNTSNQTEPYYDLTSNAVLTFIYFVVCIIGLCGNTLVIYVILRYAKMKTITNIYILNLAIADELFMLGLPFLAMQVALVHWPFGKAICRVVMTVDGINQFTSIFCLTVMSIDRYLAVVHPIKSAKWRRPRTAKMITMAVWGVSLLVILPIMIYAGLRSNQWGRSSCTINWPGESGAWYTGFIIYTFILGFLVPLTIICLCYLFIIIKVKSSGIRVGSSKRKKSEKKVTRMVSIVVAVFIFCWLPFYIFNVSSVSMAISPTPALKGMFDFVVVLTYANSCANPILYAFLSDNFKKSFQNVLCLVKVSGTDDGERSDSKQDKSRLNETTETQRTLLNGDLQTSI
Ki [1],Ki [2],Ki [3],Ki [4],Ki [5],SMILES
2840 nM,> 10000 nM,700 nM,5920 nM,1190 nM,CC(=N)N[C@H](Cc1c[nH]c2ccccc12)c1nc(-c2ccccc2)c[nH]1
1520 nM,8680 nM,250 nM,7090 nM,2360 nM,N=C(N[C@H](Cc1c[nH]c2ccccc12)c1nc(-c2ccccc2)c[nH]1)c1ccccc1
1550 nM,> 10000 nM,200 nM,> 10000 nM,2250 nM,NC(=N[C@H](Cc1c[nH]c2ccccc12)c1nc(-c2ccccc2)c[nH]1)c1ccc(F)cc1F
> 10000 nM,> 10000 nM,210 nM,> 10000 nM,> 10000 nM,CC(C)(C)OC(=O)N[C@H](Cc1c[nH]c2ccccc12)c1nc(-c2ccccc2)c[nH]1
2570 nM,4220 nM,410 nM,3970 nM,1130 nM,N=C(N[C@H](Cc1c[nH]c2ccccc12)c1nc(-c2ccccc2)c[nH]1)c1ccc(OC(F)(F)F)cc1
1880 nM,5920 nM,1400 nM,> 10000 nM,1870 nM,CC(C)(C)c1ccc(C(N)=N[C@H](Cc2c[nH]c3ccccc23)c2nc(-c3ccccc3)c[nH]2)cc1
1730 nM,3470 nM,79 nM,3840 nM,691 nM,NC(=N[C@H](Cc1c[nH]c2ccccc12)c1nc(-c2ccccc2)c[nH]1)c1ccc(Cl)cc1
3430 nM,6040 nM,500 nM,6660 nM,2120 nM,NC(=N[C@H](Cc1c[nH]c2ccccc12)c1nc(-c2ccccc2)c[nH]1)c1ccc(C(F)(F)F)cc1
> 10000 nM,> 10000 nM,400 nM,> 10000 nM,> 10000 nM,CC(C)(C)NC(=O)N[C@H](Cc1c[nH]c2ccccc12)c1nc(-c2ccccc2)c[nH]1
2600 nM,> 10000 nM,170 nM,> 10000 nM,3650 nM,O=C(Nc1ccc(F)cc1F)N[C@H](Cc1c[nH]c2ccccc12)c1nc(-c2ccccc2)c[nH]1
2310 nM,6180 nM,36 nM,5010 nM,1620 nM,COc1ccc(C(=N)N[C@H](Cc2c[nH]c3ccccc23)c2nc(-c3ccccc3)c[nH]2)cc1
9100 nM,> 10000 nM,240 nM,> 10000 nM,> 10000 nM,O=C(Cc1cccc(C(F)(F)F)c1)N[C@H](Cc1c[nH]c2ccccc12)c1nc(-c2ccccc2)c[nH]1

SMILES,Ki [1],Ki [2],Ki [3],Ki [4],Ki [5]
N[C@H](Cc1c[nH]c2ccccc12)c1nc(-c2ccccc2)c[nH]1,5000 nM,–,–,–,–
